Reference: ChEMBL document CHEMBL1126930, “New analogues of N-(2-aminoethyl)-4-chlorobenzamide (Ro 16-6491). Some of the most potent monoamine oxidase-B inactivators” (J Med Chem, 1993)

Test: Inhibition of mitochondrial Monoamine oxidase-B purified from bovine liver
Procedure, shortened: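 MAO-B purified from bovine liver mitochondria. Enzyme preincubated 20 min with various inactivator concentrations. 10 μL aliquots then assayed for remaining activity in 490 μL of 1 mM benzylamine hydrochloride in 50 mM Tris-HCl, pH 9.0. IC50 extrapolated from plots of percent activity remaining versus inhibitor concentration. Duplicate runs varied by 0–5%.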

Compound | IC50 [nM]
NCCNC(=O)c1ccc(Br)cc1 | 42
NCCNC(=O)c1ccccc1F | 160
NCCNC(=O)c1ccccc1[N+](=O)[O-] | 2170
NCCNC(=O)c1ccc(I)cc1 | 170
NCCNC(=O)c1cccc(Br)c1 | 52
NCCNC(=O)c1ccc(Cl)cn1 [LAZABEMIDE] | 30
NCCNC(=O)c1ccccc1I | 61500
NCCNC(=O)c1ccc(F)cc1 | 56
NCCNC(=O)c1cccc(I)c1 | 37
NCCNC(=O)c1ccc([N+](=O)[O-])cc1 | 48200
NCCNC(=O)c1ccc(Cl)cc1 | 45
NCCNC(=O)c1cccc(F)c1 | 200
NCCNC(=O)c1cccc([N+](=O)[O-])c1 | 60
NCCNC(=O)c1ccccc1Br | 1200
NCCNC(=O)c1cccc(Cl)c1 | 120
NCCNC(=O)c1ccccc1 | 250
NCCNC(=O)c1ccccc1Cl | 490
